These results are taken from ChEMBL document CHEMBL1139338, “Comparison of benzil and trifluoromethyl ketone (TFK)-mediated carboxylesterase inhibition using classical and 3D-quantitative structure-activity relationship analysis” (Bioorg Med Chem, 2009).

Series [1] in a line: Inhibition of rabbit carboxylesterase after 5 mins. Further details: species or system Oryctolagus cuniculus.
For series [2], the target named is T1, Liver carboxylesterase 1 (Homo sapiens, UniProt P23141).
T1 sequence (P23141 whole entry): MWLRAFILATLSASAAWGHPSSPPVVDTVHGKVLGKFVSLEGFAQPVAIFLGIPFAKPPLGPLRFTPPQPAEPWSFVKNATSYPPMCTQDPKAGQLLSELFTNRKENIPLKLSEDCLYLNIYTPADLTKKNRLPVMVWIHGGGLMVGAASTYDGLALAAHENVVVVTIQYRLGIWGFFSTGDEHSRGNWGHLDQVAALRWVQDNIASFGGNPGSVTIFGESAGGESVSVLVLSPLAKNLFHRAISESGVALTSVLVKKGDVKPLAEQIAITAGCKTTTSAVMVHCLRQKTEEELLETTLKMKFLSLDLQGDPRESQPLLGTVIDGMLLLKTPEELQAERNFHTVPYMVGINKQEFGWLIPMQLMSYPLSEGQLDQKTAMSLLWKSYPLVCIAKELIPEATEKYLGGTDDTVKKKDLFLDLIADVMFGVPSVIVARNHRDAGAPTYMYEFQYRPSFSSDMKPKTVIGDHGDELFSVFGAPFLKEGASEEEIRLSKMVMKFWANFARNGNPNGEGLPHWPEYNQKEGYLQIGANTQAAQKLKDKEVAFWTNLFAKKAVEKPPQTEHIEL
As to the kind of experiment: Inhibition of human carboxylesterase 1 after 5 mins.

A short description of series [3]: Inhibition of human intestinal carboxylesterase after 5 mins.
Series [4] deals with T1, Liver carboxylesterase 1. As to the kind of experiment: Inhibition of human carboxylesterase 1 after 24 hrs.
Series [5] is described as follows: Inhibition of rabbit carboxylesterase after 24 hrs. Details: species or system Oryctolagus cuniculus.
Series [6] is described as follows: Inhibition of human intestinal carboxylesterase after 24 hrs.
The nature of series [7]: Lipophilicity, log P of the compound. The class given is physicochemical. The note with it: octanol/water. The procedure, abridged:
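Computed log P from the ClogP program. The values in parentheses beside them are measured log P taken from literature sources, not measured in this work.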

A short description of series [8]: Inhibition of rabbit carboxylesterase. Further details: species or system Oryctolagus cuniculus.

In the case of `CCCCCCSCC(=O)C(F)(F)F`, the negative-log Ki (pKi) in series [1] came to 6.6; in series [3], 6.25; in series [5] it was 8; in series [6], 8.19. Moreover, the figures for the inhibition constant Ki on Liver carboxylesterase 1 [2] and on Liver carboxylesterase 1 [4] were 331 nM and 5.25 nM, respectively.
In the case of `Cc1ccc(C(=O)C(=O)c2ccccc2)cc1`, the log partition coefficient (logP) in series [7] (read-out: logP) worked out at 3.88. The compound also yielded a pKi in series [8] of 6.92.
On to `O=C(C(=O)c1ccc(Br)c([N+](=O)[O-])c1)c1ccc(Br)c([N+](=O)[O-])c1`, for which the lipophilicity (logP) in series [7] (read-out: logP) was -1.38. Besides, in series [8], the pKi stood at 8.06.
Consider `OC(O)(CSCCc1ccccc1)C(F)(F)F`, for which the pKi in series [1] came to 4.87; in series [3] it was 4.29; in series [5] it was 6.97; in series [6] it was 6.93. For the same compound, the Ki on Liver carboxylesterase 1 [2] is 13800 nM; at Liver carboxylesterase 1 [4] it was 6.03 nM.
For `CCCCCCCCCCCC[S+]([O-])CC(O)(O)C(F)(F)F` (stereo unspecified), the pKi was found to be 5.96 in series [1], 7.27 in series [3], 8.85 in series [5] and 9.4 in series [6]. For the same compound, the inhibition constant Ki on Liver carboxylesterase 1 [2] is 1910 nM; on Liver carboxylesterase 1 [4], 0.398 nM.
As to `CC[C@H](C)C(=O)O[C@H]1C[C@@H](C)C=C2C=C[C@H](C)[C@H](CC[C@@H]3C[C@@H](O)CC(=O)O3)[C@H]21` [LOVASTATIN], in series [7] (read-out: logP), the lipophilicity (logP) came out at 4.3.
On to `O=C(C(=O)c1ccc(Br)s1)c1ccc(Br)s1`, for which, in series [7] (read-out: logP), the logP was 4.61. In series [8], this compound gave a pKi of 8.15.
The like results for `COc1ccc(C(=O)C(=O)c2ccc(OC)cc2)cc1` were, in that order, 3.61 and 6.24.
The like results for `O=C(C(=O)c1ccc(C(=O)C(=O)c2ccccc2)cc1)c1ccccc1` were, in that order, 4.89 and 8.21.
With `Cc1ccc(C(=O)C(=O)c2ccc(Cl)cc2)cc1`, the logP in series [7] (read-out: logP) was 4.67. The same compound registered a pKi in series [8] of 7.79.
Turning to `COc1ccc(C(=O)C(=O)c2ccccc2Cl)cc1OC`, the logP in series [7] (read-out: logP) worked out at 4.04. Also, the negative-log Ki (pKi) in series [8] was 7.44.
The like results for `Cc1ccc(C(=O)C(=O)c2ccc(C)cc2)cc1` were, in that order, 4.38 and 7.3.
On to `CC(=O)Oc1ccc2c(C)cc(=O)oc2c1`, for which, in series [7] (read-out: logP), the logP was determined as 2.11.
The same measure, in the same setting: with `CC(=O)Oc1ccccc1[N+](=O)[O-]` the figure was 1.5.
In the case of `COc1ccc(C(=O)C(=O)c2ccccc2)cc1`, the logP in series [7] (read-out: logP) was 3.6. This compound also had a pKi in series [8] of 6.7.
As to `CCCCSCC(=O)C(F)(F)F`, the pKi in series [1] stood at 6.38; in series [3] it was 5.77; in series [5], 8.11; in series [6], 7.78. For the same compound, the Ki is 794 nM on Liver carboxylesterase 1 [2] and 5.37 nM on Liver carboxylesterase 1 [4].
Regarding `O=C(C(=O)c1ccc(Cl)cc1)c1ccccc1`, the lipophilicity (logP) in series [7] (read-out: logP) is 4.17. In series [8], this compound returned a negative logarithm of the Ki (pKi) of 7.62.
In the case of `CCCCCCCCSCC(=O)C(F)(F)F`, the negative logarithm of the Ki (pKi) in series [1] turned out to be 6.82; in series [3], 6.66; in series [5], 8.11; in series [6] it was 8.46. Moreover, the results for the Ki at Liver carboxylesterase 1 [2] and at Liver carboxylesterase 1 [4] were 191 nM and 4.17 nM, respectively.
Turning to `CCCCCCCCCC[S+]([O-])CC(O)(O)C(F)(F)F` (stereo unspecified), the pKi in series [1] stood at 5.6; in series [3], 5.72; in series [5], 8.52; in series [6], 9.3. Moreover, the Ki on Liver carboxylesterase 1 [2] was 5250 nM; on Liver carboxylesterase 1 [4], 0.501 nM.
Turning to `O=C(C(=O)c1ccc([N+](=O)[O-])cc1)c1ccccc1`, in series [7] (read-out: logP), the logP turned out to be 0.09. In series [8], this compound registered a pKi of 7.66.
Turning to `CCCCCCCCCCSCC(=O)C(F)(F)F`, the pKi in series [1] came to 6.8; in series [3], 6.82; in series [5] it was 8.55; in series [6] it was 8.34. Also, the inhibitory constant (Ki) is 129 nM at Liver carboxylesterase 1 [2] and 3.98 nM at Liver carboxylesterase 1 [4].
As to `O=C(C(=O)c1ccc(Cl)cc1)c1ccc(Cl)cc1`, in series [7] (read-out: logP), the logP stood at 4.9. For the same compound, the pKi in series [8] worked out at 8.02.
For `CCCCCCCCCCCCS(=O)(=O)CC(O)(O)C(F)(F)F`, the pKi in series [1] is listed as 6.82; in series [3], 7.49; in series [5], 9.15; in series [6], 9. Moreover, the results for the inhibition constant (Ki) on Liver carboxylesterase 1 [2] and on Liver carboxylesterase 1 [4] were 741 nM and 0.398 nM, respectively.
For the compound `O=C(C(=O)c1ccc2ccccc2c1)c1ccc2ccccc2c1`, the logP in series [7] (read-out: logP) was found to be 5.73. Further, in series [8], the pKi was found to be 8.98.
Consider `COc1cccc(C(=O)C(=O)c2cccc(OC)c2)c1`, for which the logP in series [7] (read-out: logP) was determined as 3.61. Further, the pKi in series [8] came to 7.14.
The like results for `Cc1ccc(C(=O)C(=O)c2ccccc2)cc1C` were, in that order, 4.33 and 6.97.
Regarding `CC(=O)Oc1ccc2c3c1O[C@H]1[C@@H](OC(C)=O)C=C[C@H]4[C@@H](C2)N(C)CC[C@@]341` [DIACETYLMORPHINE], in series [7] (read-out: logP), the logP is 1.5.
Consider `CCCCCCCCCCS(=O)(=O)CC(O)(O)C(F)(F)F`, for which the pKi in series [1] worked out at 6.66; in series [3], 7.1; in series [5] it was 8.8; in series [6] it was 8.96. Moreover, the Ki was 794 nM at Liver carboxylesterase 1 [2] and 0.302 nM on Liver carboxylesterase 1 [4].
Consider `CC(=O)Oc1ccccc1C(=O)O` [ASPIRIN], for which the lipophilicity (logP) in series [7] (read-out: logP) came to 1.02.
With `CCCCCCOCC(O)(O)C(F)(F)F`, the negative logarithm of the Ki (pKi) in series [1] turned out to be 5.57; in series [3], 5.04; in series [5], 8.77; in series [6], 8.92. Further, the results for the inhibition constant (Ki) at Liver carboxylesterase 1 [2] and on Liver carboxylesterase 1 [4] were 3310 nM and 1 nM, respectively.
`O=C(C(=O)c1cccc([N+](=O)[O-])c1)c1cccc([N+](=O)[O-])c1`: the logP in series [7] (read-out: logP) is -3.2. Also, the negative-log Ki (pKi) in series [8] is given as 6.57.
The like results for `Cc1ccc(C(=O)C(=O)c2ccccc2)cc1[N+](=O)[O-]` were, in that order, 0.59 and 7.92.
The like results for `O=C(C(=O)c1ccc([N+](=O)[O-])cc1[N+](=O)[O-])c1ccccc1` were, in that order, -3.2 and 6.28.
In the case of `CCCCCCCCCCC(=O)C(F)(F)F`, the negative logarithm of the Ki (pKi) in series [1] was 6.85; in series [3] it was 7.66; in series [5], 5.49; in series [6], 5.69. The inhibitory constant (Ki) on Liver carboxylesterase 1 [2] was 151 nM; on Liver carboxylesterase 1 [4] it was 2.29 nM.
In the case of `COc1cc(Br)ccc1C(=O)C(=O)c1ccc(Br)cc1OC`, the logP in series [7] (read-out: logP) came out at 4.68. The negative-log Ki (pKi) in series [8] is 7.27.
For `CC1(C)C(C=C(Cl)Cl)C1C(=O)OCc1cccc(Oc2ccccc2)c1` (stereo unspecified) [PERMETHRIN], the logP in series [7] stood at 7.38.
For the compound `O=C(C(=O)c1ccccc1Cl)c1ccccc1Cl`, the log partition coefficient (logP) in series [7] (read-out: logP) is 4.9. Also, the pKi in series [8] came to 6.66.
As for `O=C(C(=O)c1ccccn1)c1ccccn1`, in series [7] (read-out: logP), the logP worked out at 0.9. This compound displayed a negative-log Ki (pKi) in series [8] of 6.32.
For `O=C(C(=O)c1ccc(CBr)cc1)c1ccccc1`, the logP in series [7] (read-out: logP) was 4.16. The compound further had a negative logarithm of the Ki (pKi) in series [8] of 7.82.
Turning to `O=C(O)c1ccc(C(=O)C(=O)c2ccccc2)cc1`, the logP in series [7] (read-out: logP) was determined as 3.39. This compound showed a negative-log Ki (pKi) in series [8] of 7.19.
`COC(=O)[C@H]1[C@@H](OC(=O)c2ccccc2)C[C@@H]2CC[C@H]1N2C` [COCAINE]: the logP in series [7] (read-out: logP) was determined as 2.57.
`O=C(C(=O)c1c(Cl)c(Cl)c(Cl)c(Cl)c1Cl)c1c(F)c(F)c(F)c(F)c1F`: the logP in series [7] (read-out: logP) turned out to be 7.2. The compound also had a negative-log Ki (pKi) in series [8] of 6.08.
